Assays:
[1] = Botryllamide G plasma pharmacokinetics in wild-type mice; format: in vivo; details: male, FVB, mouse, iv, 13.4 mg/kg
Procedure, shortened: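 Destructive sampling (n = 3 per timepoint) ran 0.25–24 h into heparinized plasma. Phospholipid-removal/methanol precipitation, then isocratic C18 LC-MS/MS (20–50,000 ng/mL). AUClast used Bailer's method. t1/2 = ln2/terminal kEL, from concentrations above LLOQ.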

ABCB1 = details: read-out: IC50 ABCB1 inhibition; in vitro; cited from earlier work
[2] = Aqueous solubility in intravenous formulation; format: physicochemical; details: limited the dose to 13.4 mg/kg
[3] = Lapatinib brain and plasma exposure in Mdr1a/Mdr1b; format: in vivo, mouse; details: for lapatinib brain AUC through 8 h: Mdr1a/Mdr1b (-/-) mice; for AUC: male, FVB, mouse, brain, oral
[4] = Abcg2 knockout animals (so in the source); cited from earlier work
[5] = Lapatinib brain and plasma exposure in wild-type FVB mice; format: in vivo, mouse

## CO/C(=C\c1ccc(O)cc1)C(=O)N/C=C/c1cc(Br)c(O)c(Br)c1 [botryllamide G]
[1]
  AUC: 2090 ng·h/mL
  Cmax: 4110 ng/mL
  half-life: 4.6 h
ABCB1
  IC50: > 50 µM
[2]
  aqueous solubility: poor

## CS(=O)(=O)CCNCc1ccc(-c2ccc3ncnc(Nc4ccc(OCc5cccc(F)c5)c(Cl)c4)c3c2)o1 [lapatinib, N-{3-chloro-4-[(3-fluorobenzyl)oxy]phenyl}-6-[5-({[2-(methylsulfonyl)ethyl]amino}methyl)-2-furyl]-4-quinazolinamine]
[3]; lapatinib + botryllamide G
  lapatinib brain AUC through 8 h: 4007 pg·h/mg
[3]; lapatinib alone
  lapatinib brain AUC through 8 h: 2058 pg·h/mg
[3]
  AUC: 4010 ng·h/mL
[3]; 90 mg/kg
  AUC: 2060 ng·h/mL
[4]
  increase in lapatinib brain concentrations: approximately 40 fold
[5]; male, FVB, mouse, brain and plasma, oral, 90 mg/kg
  Kp: 0.067
[5]; male, FVB, mouse, plasma, oral, 90 mg/kg
  AUC: 66400 ng·h/mL
[5]; wild-type mice, doublet (lapatinib + botryllamide G)
  lapatinib brain exposure through 1 h (AUC0-1 h): 48.3 ± 14.9 pg·h/mg
[5]; wild-type mice, lapatinib + botryllamide G + tariquidar 4 mg/kg i.v. (triplet)
  lapatinib brain exposure AUC through 24 h: 2878 pg·h/mg
[5]; wild-type mice, lapatinib + botryllamide G, 24 h
  lapatinib plasma AUC: 71,576 h*pg/mg
[5]; wild-type mice, lapatinib alone (abstract)
  lapatinib brain AUC through 24 h: 4461 ng·h/mL
[5]; wild-type mice, singlet (lapatinib alone)
  lapatinib brain exposure through 1 h (AUC0-1 h): 120 ± 39.9 pg·h/mg
[5]; wild-type mice, singlet (lapatinib alone), listed as Lapatinib
  lapatinib brain exposure through 1 h (AUC0-1 h): 120 pg·h/mg
[5]; wild-type mice, triplet (lapatinib + botryllamide G + tariquidar)
  lapatinib brain exposure through 1 h (AUC0-1 h): 298 ± 44.6 pg·h/mg
[5]; wild-type mice, triplet (lapatinib + botryllamide G + tariquidar), listed as Lapatinib
  lapatinib brain exposure through 1 h (AUC0-1 h): 298 pg·h/mg

Source: publication PMC7012088 (Cancer Biology & Therapy, 2019)
